Assay results as given in ChEMBL document CHEMBL4680078, “Inhibitors of the Cysteine Synthase CysM with Antibacterial Potency against Dormant Mycobacterium tuberculosis” (J Med Chem, 2016).
pKd: −log10 of the molar value. Activity calls are given as the source filed them. No cut-off for these calls is given here.

Columns and labels:
[1] = system: Mycobacterium tuberculosis; assay: Antimycobacterial activity against Mycobacterium tuberculosis H37Rv assessed as inhibition of microbial growth incubated for 5 days by alamar blue assay; assay type: functional; details: 120 h, time 5 day
[2] = system: Mycobacterium tuberculosis; assay: Inhibition of Mycobacterium tuberculosis CysM expressed in Escherichia coli strain BL21 (DE3) assessed as apparent first-order rate constant for the formation of the alpha-aminoacrylate intermediate at 100 uM incubated for 5 mins in presence of OPS by spectrophotometry
Procedure, shortened: (§1)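 Orthogonal activity assay with recombinant CysM, following formation of the α-aminoacrylate intermediate in the first half-reaction with OPS. Apparent first-order rate constants (kobs) determined. Only residual activities below 20% are reliably quantified; >20% remaining activity is reported as a limit.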

[3] = system: Mycobacterium tuberculosis; assay: Inhibition of Mycobacterium tuberculosis CysM expressed in Escherichia coli strain BL21 (DE3) assessed as reduction in amino-acrylate intermediate formation by measuring residual enzyme activity at 100 uM incubated for 5 mins in presence of OPS by spectrophotometry; procedure, shortened: as §1
[4] = Binding affinity to Mycobacterium tuberculosis CysM expressed in Escherichia coli strain BL21 (DE3) incubated for 5 mins by PLP fluorescence-based screening assay; details: for pKd: read-out: Kd
Procedure, shortened: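 Binding measured by the rise in fluorescence emission of the enzyme-bound PLP cofactor on ligand binding, using recombinant CysM at 2 µM. Kd obtained by fitting the ligand concentration dependence to a 1:1 binding-site model. Affinities approaching sub-µM are limited by protein concentration.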

[5] = system: Mycobacterium tuberculosis; assay: Antimycobacterial activity against Mycobacterium tuberculosis H37Rv grown under nutrient starvation condition assessed as reduction in nonreplicating cells count incubated for 7 days at 10 ug/ml; assay type: functional; details: for log(activity): dose 10 µg/ml, time 7 day; for Activity: dose 10.0 µg/ml, time 7.0 day
[6] = system: HepG2; assay: Cytotoxicity in human HepG2 cells assessed as reduction in cell viability at 10 uM incubated for 72 hrs by Cell-titer-Glo assay; assay type: cell-based; details: hepg2, 72 h
[7] = Binding affinity to Mycobacterium tuberculosis CysM by ITC analysis
[8] = system: J774.A1; assay: Cytotoxicity in mouse J774.A1 cells assessed as reduction in cell viability at 10 uM incubated for 72 hrs by Cell-titer-Glo assay; assay type: cell-based; details: j774.a1, 72 h
[9] = system: SH-SY5Y; assay: Cytotoxicity in human SH-SY5Y cells assessed as reduction in cell viability at 10 uM incubated for 72 hrs by Cell-titer-Glo assay; assay type: cell-based
[10] = system: THP-1; assay: Cytotoxicity in human THP-1 cells assessed as reduction in cell viability at 10 uM incubated for 72 hrs by Cell-titer-Glo assay; assay type: cell-based; details: thp-1, 72 h
[11] = system: Mycobacterium tuberculosis; assay: Bactericidal activity against Mycobacterium tuberculosis H37Rv grown under nutrient starvation condition assessed as reduction in nonreplicating cells count incubated for 7 days at 10 ug/ml in presence of 0.2 mM cysteine; assay type: functional, organism-based; details: dose 10.0 µg/ml, time 7.0 day
Procedure, shortened: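 Nutrient-starved, nonreplicating H37Rv culture exposed to compound at 10 µg/ml alongside added L-cysteine (series 0.0, 0.05, 0.2, 0.5 mM) and an untreated control. Viable bacteria counted by most probable number (MPN) assay. Run in triplicate.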

[12] = system: Mycobacterium tuberculosis; assay: Selectivity index, ratio of Kd for binding affinity to Mycobacterium tuberculosis CysK2 to Kd for binding affinity to Mycobacterium tuberculosis CysM expressed in Escherichia coli strain BL21 (DE3)
[13] = system: Mycobacterium tuberculosis; assay: Selectivity index, ratio of Kd for binding affinity to Mycobacterium tuberculosis CysK1 to Kd for binding affinity to Mycobacterium tuberculosis CysM expressed in Escherichia coli strain BL21 (DE3)
[14] = Binding affinity to Mycobacterium tuberculosis CysK1 by PLP fluorescence-based screening assay
[15] = Binding affinity to Mycobacterium tuberculosis CysK2 by PLP fluorescence-based screening assay
[16] = target: T1, Cystathionine beta-synthase (Homo sapiens) (UniProt P35520); assay: (§2) Binding affinity to human CBS by PLP fluorescence-based screening assay
T1 sequence (whole entry): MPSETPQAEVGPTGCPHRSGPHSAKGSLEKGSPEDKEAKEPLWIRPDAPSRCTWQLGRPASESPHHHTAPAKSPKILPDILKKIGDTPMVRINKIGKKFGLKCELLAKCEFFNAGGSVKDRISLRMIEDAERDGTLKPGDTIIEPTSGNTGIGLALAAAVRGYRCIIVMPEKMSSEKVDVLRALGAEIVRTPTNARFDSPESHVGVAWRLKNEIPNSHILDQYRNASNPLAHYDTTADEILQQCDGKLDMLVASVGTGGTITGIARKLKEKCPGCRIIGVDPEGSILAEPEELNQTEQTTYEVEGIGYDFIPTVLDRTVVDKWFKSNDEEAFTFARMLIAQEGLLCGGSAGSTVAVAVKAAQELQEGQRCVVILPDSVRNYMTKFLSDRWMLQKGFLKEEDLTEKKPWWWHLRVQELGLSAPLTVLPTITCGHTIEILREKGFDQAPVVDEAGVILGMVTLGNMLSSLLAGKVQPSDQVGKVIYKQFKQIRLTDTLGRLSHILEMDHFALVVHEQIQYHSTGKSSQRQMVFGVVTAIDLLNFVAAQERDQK

[17] = Stability in presence of cysteine assessed as compound degradation incubated for 24 hrs by HPLC analysis; assay type: physicochemical
[18] = Stability in presence of cysteine assessed as compound degradation incubated for 24 hrs by spectroscopy analysis; assay type: physicochemical
[19] = Selectivity index, ratio of Kd for binding affinity to human CBS to Kd for binding affinity to Mycobacterium tuberculosis CysM expressed in Escherichia coli strain BL21 (DE3)
[20] = Stability in presence of cysteine assessed as compound degradation incubated for 24 hrs by mass-spectrometry; assay type: physicochemical
[21] = target: T2, Cystathionine beta-synthase (Homo sapiens, UniProt P35520); assay: as §2
T2 sequence (P35520 whole entry): T1 sequence (whole entry)

CO[C@H]1/C=C/O[C@@]2(C)Oc3c(C)c(O)c4c(O)c(c(/C=N/N5CCN(C)CC5)c(O)c4c3C2=O)NC(=O)/C(C)=C\C=C\[C@H](C)[C@H](O)[C@@H](C)[C@@H](O)[C@@H](C)[C@H](OC(C)=O)[C@@H]1C [RIFAMPIN]
MIC [1]: 0.5 µM

Cc1ccc(NC(=O)Nc2cccc(C(=O)O)c2)cc1
MIC [1]: 23.1 µM | K [2]: 1.92 min⁻¹ | Activity [3]: 4.9% | pKd [4]: 5.10

NNC(=O)c1ccncc1 [ISONIAZID]
MIC [1]: 0.4 µM | log(activity) [5]: 1

COc1ccc(NC(=O)Nc2cccc(C(=O)O)c2)cc1
MIC [1]: 21.8 µM | K [2]: 3.84 min⁻¹ | Activity [3]: 9.9% | Activity [5]: inactive | pKd [4]: 4.95

CC(=O)c1ccc(NC(=O)Nc2cccc(C(=O)O)c2)cc1
K [2]: > 20 min⁻¹ | pKd [4]: 3.96

O=C(Nc1ccccc1)Nc1cccc(C(=O)O)c1
K [2]: 1.02 min⁻¹ | Activity [3]: 2.6% | pKd [4]: 4.89

O=C(Nc1ccc(C(=O)O)c(O)c1)Nc1ccc(Cl)c(Cl)c1
K [2]: > 20 min⁻¹ | Kd [4]: Not Active

O=C(Nc1ccc(Br)cc1)Nc1cccc(C(=O)O)c1
MIC [1]: 18.6 µM | Activity [6]: Non-Toxic | pKd [7]: 5.85 | Activity [8]: Non-Toxic | Activity [9]: Non-Toxic | Activity [10]: Non-Toxic | K [2]: 0.48 min⁻¹ | Activity [3]: 1.2% | Activity [5]: inactive

O=C(Nc1cccc(-c2nnn[nH]2)c1)Nc1ccc(Cl)c(Cl)c1
K [2]: > 20 min⁻¹ | Kd [4]: Not Active

O=C(Nc1ccc([N+](=O)[O-])cc1)Nc1cccc(C(=O)O)c1
MIC [1]: 20.7 µM | K [2]: 2.22 min⁻¹ | Activity [3]: 5.7% | Activity [5]: inactive | pKd [4]: 4.98

O=C(Nc1cccc(-c2ccccc2)c1)Nc1ccc(C(=O)O)c(O)c1
MIC [1]: 2.2 µM | Activity [11]: inactive | K [2]: 0.48 min⁻¹ | Activity [3]: 1.2% | log(activity) [5]: 3 | pKd [4]: 5.35

O=C(O)c1cccc(NC(=S)Nc2ccc(Cl)cc2)c1
K [2]: > 20 min⁻¹ | pKd [4]: < 3.52

O=C(Nc1cccc(C(=O)O)c1)Nc1cccc(-c2ccccc2)c1
MIC [1]: 18.8 µM | Ratio [12]: 15 | Ratio [13]: > 80 | Activity [6]: Non-Toxic | pKd [14]: 4.01 | pKd [15]: 4.65 | Activity [8]: Non-Toxic | Activity [9]: Non-Toxic | Activity [16]: inactive | Activity [10]: Non-Toxic | K [2]: 0.24 min⁻¹ | Activity [3]: 0.6% | pKd [4]: 5.77

O=C(Nc1ccc(Cl)cc1)Nc1cccc(C(=O)O)c1
MIC [1]: 21.5 µM | Activity [6]: Non-Toxic | pKd [7]: 5.47 | Activity [8]: Non-Toxic | Activity [9]: Non-Toxic | Activity [10]: Non-Toxic | K [2]: 0.24 min⁻¹ | Activity [3]: 0.6% | Activity [5]: inactive

O=C(Nc1cccc(-c2ccccc2)c1)Nc1ccc(O)c(C(=O)O)c1
Activity [6]: Non-Toxic | pKd [7]: 5.66 | Activity [8]: Non-Toxic | Activity [9]: Non-Toxic | Activity [10]: Non-Toxic | K [2]: 0.23 min⁻¹ | Activity [3]: 0.6%

Cc1ccc(C(=O)Nc2cccc(C(=O)O)c2)cc1
K [2]: > 20 min⁻¹ | Kd [4]: Not Active

O=C(Nc1ccc(Cl)c(Cl)c1)Nc1ccc(C(=O)O)cc1O
K [2]: > 20 min⁻¹ | Kd [4]: Not Active

O=C(Nc1ccc(-c2cccc(Cl)c2Cl)cc1)Nc1cccc(C(=O)O)c1
Activity [6]: Non-Toxic | Activity [8]: Non-Toxic | Activity [9]: Non-Toxic | Activity [10]: Non-Toxic

O=C(NCc1ccc(Cl)c(Cl)c1)Nc1cccc(C(=O)O)c1
K [2]: > 20 min⁻¹ | pKd [4]: < 3.52

O=C(Nc1ccc(Cl)c(Cl)c1)Nc1ccc(O)c(C(=O)O)c1
K [2]: > 20 min⁻¹ | Kd [4]: Not Active

O=C(Nc1cccc(C(=O)O)c1)Nc1ccc(Cl)c(Cl)c1
Stabilty [17]: Unstable | MIC [1]: 9.6 µM | Stabilty [18]: Unstable | Ratio [12]: 15 | Ratio [13]: > 80 | Activity [6]: Non-Toxic | pKd [14]: 3.62 | pKd [15]: 4.52 | Ratio [19]: 300 | Stabilty [20]: Unstable | pKd [7]: 6.49 | Activity [11]: inactive | Activity [8]: Non-Toxic | Activity [9]: Non-Toxic | pKd [21]: 4.03 | Activity [10]: Non-Toxic | K [2]: 0.1 min⁻¹ | Activity [3]: 0.3% | log(activity) [5]: 3

O=C(O)c1cccc(NS(=O)(=O)c2ccc(Cl)c(Cl)c2)c1
K [2]: > 20 min⁻¹ | Kd [4]: Not Active
